Screens (PubChem BioAssay)
CRFBP-R2 block – antagonists of CRF-BP/CRF-R2 complex, primary screen, cell-based, HEK293, calcium dye fluorescence, uHTS | AID 588475, 2011 | inhibition, % at 11.8 µM | CRF-induced calcium fluorescence | 350,000 tested, 0.59% active;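 active = inhibition of the ligand-induced calcium signal above about 50% at the single tested concentration, limit read from the data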
TRPN1 ag – zebrafish TRPN1 channel agonists, primary screen, cell-based, HEK293, calcium fluorescence. activation, % at 3 µM. AID 1424, 2008. HEK293 zebrafish TRPN1-YFP, Fluo-8 calcium fluorescence; 100% = response to 87 µM carbachol. 220,000 tested, 0.18% active. transient receptor potential cation channel N1 (TRPN1/NompC), Danio rerio;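 active = activation above its plate's cutoff, the mean activation of test wells on that plate plus 3 SD, cut at about 19% in these data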
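Control set: carbachol 87 µM as high control, DMSO as low control; system: HEK293 stable line with zebrafish TRPN1-YFP; read-out: % activation versus carbachol response; detection: intracellular calcium fluorescence with Fluo-8; doses: single test compound dose, 3 µM nominal, 0.3% DMSO; schedule: dye 1 h 37 °C plus 30 min RT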
TRPML3 ag – human TRPML3 channel agonists, primary screen, cell-based, HEK293 TRPML3-YFP, Fluo-8 calcium fluorescence, 3 µM | 220,000 tested, 0.29% active | 100% = the carbachol control signal | activation, % at 3 µM | AID 1448, 2008 | Mucolipin-3 (Homo sapiens), Q8TDD5;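 active = activation above its plate's cutoff, the mean activation of the plate's test wells plus 3 SD, cut at about 12% in these data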
Target sequence (Q8TDD5 whole entry, looked up): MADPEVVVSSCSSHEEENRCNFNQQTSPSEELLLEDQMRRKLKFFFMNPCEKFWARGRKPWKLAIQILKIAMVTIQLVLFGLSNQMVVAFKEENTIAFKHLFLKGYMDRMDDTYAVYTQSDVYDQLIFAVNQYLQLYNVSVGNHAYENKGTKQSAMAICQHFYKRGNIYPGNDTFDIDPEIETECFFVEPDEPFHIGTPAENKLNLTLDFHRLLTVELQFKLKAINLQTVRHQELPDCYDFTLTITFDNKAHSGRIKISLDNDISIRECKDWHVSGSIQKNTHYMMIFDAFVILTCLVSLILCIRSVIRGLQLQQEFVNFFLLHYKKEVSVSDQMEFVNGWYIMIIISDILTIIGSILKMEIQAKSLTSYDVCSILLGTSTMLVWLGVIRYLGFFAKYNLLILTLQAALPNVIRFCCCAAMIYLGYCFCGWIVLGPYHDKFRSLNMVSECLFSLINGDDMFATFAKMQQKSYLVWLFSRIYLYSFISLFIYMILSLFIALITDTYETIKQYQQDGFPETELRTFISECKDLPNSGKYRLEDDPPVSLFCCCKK
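Test system: HEK293 cells stably carrying human TRPML3-YFP; Doses: single dose, 3 µM final nominal compound, 0.3% DMSO final; Schedule: dye loading 1 h 37 °C then 30 min ambient, 125 s read; Technique: Fluo-8 calcium fluorescence; Benchmarks: high control carbachol 87 µM, low control DMSO.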
CRFR2-BP ag – agonists of CRF-BP/CRF-R2 complex, primary screen, cell-based, HEK293, calcium dye fluorescence, uHTS | AID 588473, 2011 | activation, % at 13.2 µM | CRF-binding protein / CRF receptor 2 complex (human) | calcium dye fluorescence (FLIPR); percent of saturating CRF peptide response | 350,000 tested, 0.46% active;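 active = activation of at least 50%, plus an integration ratio under a set limit after plate pattern correction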
Each line names hits and unclear results; the compound was inactive in the other large screens. Sampled rows, rich in hits. Any-hit rate of the full collection: about 1.2%.

C1=C(c2ccc(-c3ccccc3)cc2)Nc2ncnn2C1c1ccco1 (stereo not given)	CRFR2-BP ag 208
N#Cc1cccc(C(c2nnnn2C2CCCC2)N2CCCCCC2)c1 (stereo not given)	CRFBP-R2 block 53
CCCCn1c(=O)[nH]c2nc3cc(N)ccc3nc2c1=O	TRPN1 ag 42, TRPML3 ag 30, CRFR2-BP ag 232
Fc1ccc(C2=CC(c3ccco3)n3ncnc3N2)cc1 (stereo not given)	CRFR2-BP ag 65
CCN1CCc2c(sc(NC(=O)c3ccc(S(=O)(=O)N(CC)c4ccccc4)cc3)c2C(N)=O)C1	CRFR2-BP ag 201 (no result: TRPN1 ag, TRPML3 ag)
C#CCOCCOCCOCCNc1nc(N2CCN(C(=O)CCCCCCCCCCNC(=O)[C@H](CCCCN)n3cc(C[C@@H](C)CC)nn3)CC2)nc(N2CCN(C(=O)CCCCCCCCCCNC(=O)[C@H](CCCN=C(N)N)n3cc(C[C@@H](C)CC)nn3)CC2)n1	none (no result: TRPN1 ag, TRPML3 ag)
CC(=O)Nc1nnc(S(N)(=O)=O)s1	none
C=CCn1c(SCc2ccc(C#N)cc2)nnc1-c1ccccc1	none
NC(=O)c1c(NC(=O)c2ccccc2)sc2c1CCN(Cc1ccccc1)C2	CRFR2-BP ag 178 (no result: TRPN1 ag, TRPML3 ag)
CSc1nsc(/C=C/Nc2ccc(Cl)cc2)c1C#N	none
FC(F)(F)c1cnc(NNC(=S)Nc2ccccc2Cl)c(Cl)c1	TRPN1 ag 29, TRPML3 ag 17, CRFR2-BP ag 89
Cc1c(NC(=O)CSc2nc3ccccc3[nH]2)c(=O)n(-c2ccccc2)n1C	none
Cc1ccc2nc(-c3ccc(NC(=O)CSc4ccccc4)cc3)[nH]c2c1	none
Cc1ccc(CCNC(=O)C2CCCN(S(=O)(=O)N3CC(C)CC(C)C3)C2)cc1 (stereo not given)	CRFBP-R2 block 85 (no result: TRPN1 ag, TRPML3 ag)
CC(=O)N=c1sc(S(N)(=O)=O)nn1C	CRFBP-R2 block 111
Cn1c(Cc2ccccc2)nnc1SCC(=O)c1ccc(Br)s1	TRPML3 ag 38
Cc1cccc(N/N=C/c2ccc(O)c(O)c2O)c1	none
CN(CC1CCOCC1)C(=O)CC1C(=O)NCCN1Cc1ccc(Cl)c(F)c1 (stereo not given)	CRFBP-R2 block 79
CCOc1ccc(C2/C(=C(\O)c3ccc4c(c3)OCCO4)C(=O)C(=O)N2CCCN2CCOCC2)cc1OC (stereo not given)	none (no result: TRPN1 ag, TRPML3 ag)
COC(=O)C1=NN(C(=O)c2ccccc2)C(C)(O)C1 (stereo not given)	none
c1ccc(CCNc2nc3ccccc3n3nnnc23)cc1	CRFR2-BP ag 82
COc1ccc(NC(=O)CN(C)C(=O)CSc2ccc3c(c2)OCCO3)cc1	CRFR2-BP ag 181 (no result: TRPN1 ag, TRPML3 ag)
Cc1cc(C)c(S(=O)(=O)N2CCOCC2)c(C)c1N(C)S(=O)(=O)c1ccccc1	none (no result: TRPN1 ag, TRPML3 ag)
Cc1cc(SCC(=O)c2ccc(Cl)cc2)nc(=O)[nH]1	CRFBP-R2 block 81 (no result: TRPN1 ag, TRPML3 ag)
COc1ccc(C)cc1NC(=O)C(Sc1nnc(Nc2cc(C)ccc2OC)s1)c1ccccc1 (stereo not given)	none
COC(=O)C1=NN(C(=O)c2ccc(Br)cc2)C(O)(C(C)(C)C)C1 (stereo not given)	CRFR2-BP ag 52
CCCCOC(=O)Oc1ccc2c(=O)c(Oc3cccc(C)c3)coc2c1	CRFBP-R2 block 56
O=C(OCCN1C(=O)c2ccccc2C1=O)c1cccc(OC(F)F)c1	CRFBP-R2 block 100
COc1ccc(OC)c(/C=N/n2c(-c3n[nH]c4c3CCC4)n[nH]c2=S)c1	none
Cc1ccc(/C=C/C(=O)NCc2cccs2)cc1	none
CC(=O)c1cn(-c2ccc(Cl)cc2)c(=O)n(Cc2ccc(Br)cc2)c1=O	none
COCC(=O)N(C)c1nnc(-c2ccc([N+](=O)[O-])cc2)s1	none
COc1cccc(-n2nc(C#N)c(Cl)cc2=O)c1	CRFBP-R2 block 74
CC1=NN(C(N)=S)C(=O)C1N=Nc1ccc(S(N)(=O)=O)cc1 (stereo not given)	none (no result: TRPN1 ag, TRPML3 ag)
CCOc1cc(N(CC)CC)ccc1/C=C(/C#N)c1nc2ccccc2[nH]1	CRFR2-BP ag 97
COc1ccc(N2CCN(CCCNC(=O)C(=O)c3c(C)[nH]c4ccccc34)CC2)cc1	CRFBP-R2 block 62 (no result: TRPN1 ag, TRPML3 ag)
CC(C)(C)c1ccc(C2=CC(c3ccccc3F)n3ncnc3N2)cc1 (stereo not given)	none (no result: TRPN1 ag, TRPML3 ag)
O=c1[nH]c(=O)n(-c2ccccc2)c2c1C(C(F)(F)F)(C(F)(F)F)N=C(CCC1CCCCC1)N2	CRFR2-BP ag 109
CC1CCC(C(=O)c2c(O)c3ccccc3oc2=O)CC1 (stereo not given)	none
CN1CCS/C1=C/C=C1\SC(=S)N(CC(=O)O)C1=O	TRPN1 ag 21, CRFR2-BP ag 149
Nc1ccc2nc3c(=O)n(CCc4ccccc4)c(=O)[nH]c3nc2c1	TRPN1 ag 91, TRPML3 ag 23, CRFR2-BP ag 195
Oc1ccc(C2C=C(c3ccc(F)cc3)Nc3ncnn32)cc1 (stereo not given)	none
Cn1c(=O)c(N)c2c3c(c(Br)ccc31)C(=O)c1ccccc1-2	CRFR2-BP ag 89
CCNC(=S)N(Cc1cc2c(C)ccc(C)c2[nH]c1=O)C1CCCC1	none
CC(C)(C)C(=O)Nc1sc(-c2ccccc2)cc1C(=O)O	none
S=C1NCN(Cc2cccnc2)CN1Cc1ccccc1	none
COc1ccc(OC)c(N2C(N)=NC(N)=NC23CCCC3)c1	none
Cc1cc(O)cc2c1C(=O)/C(=C/c1ccco1)O2	none (no result: TRPN1 ag, TRPML3 ag)
COc1cccc(C(=O)Nc2cc3c(cc2N2CCOCC2)n(C)c(=O)n3C)c1	none (no result: TRPN1 ag, TRPML3 ag)
O=C(C1CCCC1)N1CCCC(Nc2ccc(F)cc2)C1 (stereo not given)	CRFR2-BP ag 117 (no result: TRPN1 ag, TRPML3 ag)
CCOc1ccc(NC(=O)CCCN2C(=O)C(c3ccccc3)Oc3cccnc32)cc1 (stereo not given)	CRFBP-R2 block 57 (no result: TRPN1 ag, TRPML3 ag)
COc1cc(/C=C(\C#N)c2nc3ccc(C)cc3[nH]2)c([N+](=O)[O-])cc1OC	none
Cc1ccc(-c2nc3c(Cl)cc(Cl)cc3c(=O)n2O)cc1	CRFR2-BP ag 66 (no result: TRPN1 ag, TRPML3 ag)
COc1ccc(/C=N/S(=O)(=O)c2cccs2)cc1	none
CSc1nnc(-c2cc3ccccc3cc2O)n1C	none
Cc1ccc(/C=C2/NC(=O)N(c3ccccc3)C2=O)o1	none
CC1CCCCC1NC(=O)CSc1nnc(C(F)(F)F)n1C (stereo not given)	none (no result: TRPN1 ag, TRPML3 ag)
Cc1ccc([N+](=O)[O-])cc1S(=O)(=O)Nc1cccc(S(=O)(=O)Nc2ccccc2C(=O)O)c1	none (no result: TRPN1 ag, TRPML3 ag)
CN1CCN(CC(=O)Nc2cc(N(C)C)nc3ccccc23)CC1	CRFBP-R2 block 58
N#Cc1ccc(CC(=O)c2ccccc2)[nH]c1=O	CRFR2-BP ag 58 (no result: TRPN1 ag, TRPML3 ag)
O=C1N/C(=C/c2ccc(N3CCOCC3)o2)C(=O)N1c1cccc(Cl)c1	CRFBP-R2 block 70
COC(=O)C1=NN(C(=O)c2ccccc2)C(O)(c2ccc([N+](=O)[O-])cc2)C1 (stereo not given)	none (no result: TRPN1 ag, TRPML3 ag)
O=C(NCc1ccccn1)C1CCN(S(=O)(=O)c2cnc[nH]2)CC1	CRFBP-R2 block 63
O=c1[nH]c(=O)n(-c2ccc(F)cc2)c2c1C(C(F)(F)F)(C(F)(F)F)N=C(c1ccc(F)cc1)N2	CRFBP-R2 block 67
O=c1c2ccc(Cl)cc2nc(-c2cccc(C(F)(F)F)c2)n1O	CRFR2-BP ag 69
